Residues, ends and D or L forms follow the SMILES beside them.
Each molecule was assayed on Rattus norvegicus (assay: Cardioprotective activity in Sprague-Dawley rat model of myocardial ischemia-reperfusion injury assessed as reduction in MI/AR ratio at 1 to 10 mg/kg, iv bolus administered 15 mins prior to 30 mins LCX ligation by TTC staining-based fluorescence microscopy relative to placebo control). Details: dose mg/kg 1-10.
Format: functional, Myocardium
Parameters: scale not given: the % may be the effect or the level left
Outline: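 Anaesthetised animals underwent thoracotomy and pericardotomy, then LCX coronary ligation for 30 min followed by reperfusion. Agent was given in isotonic saline (pH-neutralised with NaOH, 285 mOsm), 1 mL/kg, before ligation. Fluorescent microspheres injected into the LV cavity during ischemia marked the area at risk. Hearts were excised after 24 h and cut into five 2 mm slices stained with 1% TTC. The MI/AR ratio was compared with placebo by Student's t-test.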

Going from `NC(=O)CC[C@H](NC(=O)CCCC[C@@H]1CCSS1)C(=O)NCC(=O)O` to `O=C(O)CC[C@H](NC(=O)CCCC[C@@H]1CCSS1)C(=O)NCCS(=O)(=O)O`, the Activity rises from 17% to 33%.

Compared with `O=C(O)CCNC(=O)CCCC[C@@H]1CCSS1`, `O=C(CCCC[C@@H]1CCSS1)NCCOP(=O)(O)O` is higher in Activity: 39% for the first, 47% for the second.

Compared with `C[C@H](NC(=O)[C@H](CCC(=O)O)NC(=O)CCCC[C@@H]1CCSS1)C(=O)O` [CMX-2043], `O=C(O)CCCC[C@@H]1CCSS1` [THIOCTIC ACID] is lower in Activity: 31% for the first, 19% for the second.

First: C[C@H](NC(=O)CCCC[C@@H]1CCSS1)C(=O)N[C@@H](CCC(=O)O)C(=O)O
Second: CC(=O)N[C@@H](CCC(=O)O)C(=O)N[C@@H](C)C(=O)N[C@@H](CCC(=O)O)C(=O)N[C@@H](C)C(=O)O (Ac-EAEA-OH)
The Activity of the first is higher: 24% for the first, 23% for the second.

Going from `O=C(O)CN(CC(=O)O)C(=O)CCCC[C@@H]1CCSS1` to `O=C(O)CC[C@H](NC(=O)CCCC[C@@H]1CCSS1)C(=O)O`, the Activity rises from 21% to 33%.

Going from `O=C(CCCC[C@@H]1CCSS1)Nc1ccc(C(=O)O)cc1` to `O=C(CCCC[C@@H]1CCSS1)Nc1cccc(S(=O)(=O)O)c1`, the Activity rises from 22% to 33%.

Compared with `O=C(CCCC[C@@H]1CCSS1)NCCS(=O)(=O)O`, `O=C(CCCC[C@@H]1CCSS1)N[C@@H](Cc1ccc(O)cc1)C(=O)O` is lower in Activity: 45% for the first, 29% for the second.

First: C[C@H](NC(=O)[C@H](Cc1ccc(O)cc1)NC(=O)CCCC[C@@H]1CCSS1)C(=O)O
Second: O=C(CCCC[C@@H]1CCSS1)Nc1ccc(S(=O)(=O)O)cc1
The Activity of the first is lower: 31% for the first, 44% for the second.

Going from `CC(=O)N[C@@H](CCC(=O)O)C(=O)N[C@@H](C)C(=O)O` (Ac-Glu-Ala-OH) to Ac-EAEAEGA-OH, the Activity falls from 23% to 17%.

First: O=C(O)CNC(=O)[C@H](CC(=O)O)NC(=O)CCCC[C@@H]1CCSS1
Second: O=C(CCCC[C@@H]1CCSS1)N[C@@H](CS(=O)(=O)O)C(=O)O
The Activity of the first is lower: 28% for the first, 30% for the second.

Going from `O=C(CCCC[C@@H]1CCSS1)NC(CF)C(=O)O` (some centres undefined) to `O=C(CCCC[C@@H]1CCSS1)N[C@@H](Cc1ccc(C(=O)O)cc1)C(=O)O`, the Activity rises from 10% to 26%.

Going from `O=C(CCCC[C@@H]1CCSS1)NCCP(=O)(O)O` to `O=C(CCCC[C@@H]1CCSS1)NCCOS(=O)(=O)O`, the Activity falls from 53% to 30%.
